# Measurements reported in ChEMBL document CHEMBL3102776, “Synthesis and biological evaluation of farnesylthiosalicylamides as potential anti-tumor agents” (Bioorg Med Chem, 2014).
# Calls of active or inactive are those of the source. The calls are words filed in the database; no cut-off is given here.
# Columns and labels:
# SK-OV-3 = assay: Cytotoxicity against human SKOV3 cells after 48 hrs by MTT assay; assay type: functional, cell-based; conditions: SK-OV-3, 48 h
# Procedure, shortened: (§1)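 Cells seeded at 10⁴ per well in DMEM with 10% FBS and grown overnight. Compound at a range of concentrations for 48 h, in triplicate. MTT (5 mg mL⁻¹ stock) added for the last 4 h, formazan dissolved in DMSO, absorbance read at 570 nm. Percent inhibition used to derive IC50. Values are mean ± SEM of at least three independent experiments.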
# [1] = Cytotoxicity against human PANC1 cells after 48 hrs by MTT assay; assay type: functional, cell-based; conditions: PANC-1, 48 h; procedure, shortened: as §1
# [2] = Cytotoxicity against human H460 cells after 48 hrs by MTT assay; assay type: functional, cell-based; conditions: NCI-H460, 48 h; procedure, shortened: as §1
# MCF7 = assay: Cytotoxicity against human MCF7 cells after 48 hrs by MTT assay; assay type: functional, cell-based; conditions: MCF7, 48 h; procedure, shortened: as §1
# SMMC-7721 [3] = assay: Cytotoxicity against human SMMC7721 cells after 48 hrs by MTT assay; assay type: functional, cell-based; conditions: SMMC-7721, 48 h; procedure, shortened: as §1
# [4] = Lipophilicity, log P of the compound in 10% PEG400 aqueous solution; assay type: physicochemical
# [5] = Cytotoxicity against human SGC7901 cells after 48 hrs by MTT assay; assay type: functional, cell-based; conditions: SGC-7901, 48 h; procedure, shortened: as §1
# EJ = assay: Cytotoxicity against human EJ cells after 48 hrs by MTT assay; assay type: functional, cell-based; procedure, shortened: as §1
# [6] = Aqueous solubility of the compound in 10% PEG400 aqueous solution after 24 hrs by HPLC analysis; assay type: physicochemical
# Procedure, shortened: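 Roughly 20.0 mg of solid in 5 mL of 10% PEG400 in water. Sonicated 10 min, then stirred 24 h at 25 °C in a water bath. Centrifuged 10 min at 10,000 rpm and the supernatant passed through a microporous membrane. Concentration measured by HPLC against a standard curve.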
# SMMC-7721 [7] = assay: Inhibition of Ras in human SMMC7721 cells assessed as reduction in phosphorylated ERK1 level after 8 hrs by immunoblotting analysis; assay type: cell-based
# Procedure, shortened: (§2)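 SMMC-7721 cells at 1.5 × 10⁵/mL treated with 3.0, 6.0 or 12 µmol/L compound or vehicle for 8 h. Cells lysed, 50 µg protein per lane run on 12% SDS–PAGE gels. Blots probed for total and phospho-ERK1/2 (Thr202/Tyr204), total and phospho-Akt (Ser473), and β-actin. Densitometry relative to β-actin. Means ± SEM of three experiments.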
# SMMC-7721 [8] = assay: Induction of apoptosis in human SMMC7721 cells assessed as early apoptotic cells at 12 uM after 48 hrs by annexin V-FITC/propidium iodide staining-based flow cytometry (reference value: 3.87%); assay type: functional
# SMMC-7721 [9] = assay: Induction of apoptosis in human SMMC7721 cells assessed as necrotic cells at 3 uM after 48 hrs by annexin V-FITC/propidium iodide staining-based flow cytometry (reference value: 0.77%); assay type: functional
# SMMC-7721 [10] = assay: Inhibition of Ras in human SMMC7721 cells assessed as reduction in phosphorylated ERK1 level at 12 uM after 8 hrs by immunoblotting analysis; assay type: cell-based; procedure, shortened: as §2
# SMMC-7721 [11] = assay: Induction of apoptosis in human SMMC7721 cells assessed as viable cells at 12 uM after 48 hrs by annexin V-FITC/propidium iodide staining-based flow cytometry (reference value: 93.81%); assay type: functional; conditions: SMMC-7721, 48 h, read-out: Activity
# SMMC-7721 [12] = assay: Induction of apoptosis in human SMMC7721 cells assessed as reduction in Bcl2 level after 48 hrs by Western blotting analysis; assay type: functional, cell-based
# SMMC-7721 [13] = assay: Inhibition of Ras in human SMMC7721 cells assessed as reduction in phosphorylated ERK2 level after 8 hrs by immunoblotting analysis; assay type: cell-based; procedure, shortened: as §2
# SMMC-7721 [14] = assay: Induction of apoptosis in human SMMC7721 cells assessed as early apoptotic cells at 6 uM after 48 hrs by annexin V-FITC/propidium iodide staining-based flow cytometry (reference value: 3.87%); assay type: functional
# SMMC-7721 [15] = assay: Induction of apoptosis in human SMMC7721 cells assessed as viable cells at 3 uM after 48 hrs by annexin V-FITC/propidium iodide staining-based flow cytometry (reference value: 93.81%); assay type: functional; conditions: SMMC-7721, 48 h, read-out: Activity
# SMMC-7721 [16] = assay: Induction of apoptosis in human SMMC7721 cells assessed as increase in Bax level after 48 hrs by Western blotting analysis; assay type: functional, cell-based
# Procedure, shortened: (§3)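 SMMC-7721 cells treated with or without compound at several concentrations for 48 h. Lysates immunoblotted for Bax, Bcl-2 and caspase-3, with β-actin as loading control. Band levels relative to β-actin quantified by densitometric scanning. Means ± SEM from three separate experiments.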
# SMMC-7721 [17] = assay: Induction of apoptosis in human SMMC7721 cells after 48 hrs by annexin V-FITC/propidium iodide staining-based flow cytometry; assay type: functional, cell-based
# SMMC-7721 [18] = assay: Induction of apoptosis in human SMMC7721 cells assessed as late apoptotic cells at 3 uM after 48 hrs by annexin V-FITC/propidium iodide staining-based flow cytometry (reference value: 1.55%); assay type: functional
# SMMC-7721 [19] = assay: Induction of apoptosis in human SMMC7721 cells assessed as late apoptotic cells at 12 uM after 48 hrs by annexin V-FITC/propidium iodide staining-based flow cytometry (reference value: 1.55%); assay type: functional
# SMMC-7721 [20] = assay: Induction of apoptosis in human SMMC7721 cells assessed as viable cells at 6 uM after 48 hrs by annexin V-FITC/propidium iodide staining-based flow cytometry (reference value: 93.81%); assay type: functional; conditions: SMMC-7721, 48 h, read-out: Activity
# SMMC-7721 [21] = assay: Induction of apoptosis in human SMMC7721 cells assessed as necrotic cells at 6 uM after 48 hrs by annexin V-FITC/propidium iodide staining-based flow cytometry (reference value: 0.77%); assay type: functional
# SMMC-7721 [22] = assay: Induction of apoptosis in human SMMC7721 cells assessed as early apoptotic cells at 3 uM after 48 hrs by annexin V-FITC/propidium iodide staining-based flow cytometry (reference value: 3.87%); assay type: functional
# SMMC-7721 [23] = assay: Induction of apoptosis in human SMMC7721 cells assessed as late apoptotic cells at 6 uM after 48 hrs by annexin V-FITC/propidium iodide staining-based flow cytometry (reference value: 1.55%); assay type: functional
# SMMC-7721 [24] = assay: Inhibition of Ras in human SMMC7721 cells assessed as reduction in phosphorylated Akt level at 12 uM after 8 hrs by immunoblotting analysis; assay type: cell-based; procedure, shortened: as §2
# SMMC-7721 [25] = assay: Inhibition of Ras in human SMMC7721 cells assessed as reduction in phosphorylated ERK2 level at 12 uM after 8 hrs by immunoblotting analysis; assay type: cell-based; procedure, shortened: as §2
# SMMC-7721 [26] = assay: Induction of apoptosis in human SMMC7721 cells assessed as increase in caspase-3 level after 48 hrs by Western blotting analysis; assay type: functional, cell-based; procedure, shortened: as §3
# SMMC-7721 [27] = assay: Induction of apoptosis in human SMMC7721 cells assessed as necrotic cells at 12 uM after 48 hrs by annexin V-FITC/propidium iodide staining-based flow cytometry (reference value: 0.77%); assay type: functional
# SMMC-7721 [28] = assay: Inhibition of Ras in human SMMC7721 cells assessed as reduction in phosphorylated Akt level after 8 hrs by immunoblotting analysis; assay type: cell-based; procedure, shortened: as §2
structure (smiles),measurement,setting,value
CC(C)=CCC/C(C)=C/CC/C(C)=C/CSc1ccccc1C(=O)NCCCCCN,IC50,SK-OV-3,7.13 µM
same,IC50,[1],7.56 µM
same,IC50,[2],8.84 µM
same,IC50,MCF7,7.83 µM
same,IC50,SMMC-7721 [3],9.21 µM
same,logP,[4],5.98
same,IC50,[5],7.35 µM
same,IC50,EJ,9.85 µM
same,solubility at 24 h,[6],18 mg/mL
CC(C)=CCC/C(C)=C/CC/C(C)=C/CSc1ccccc1C(=O)NCCCN,IC50,SK-OV-3,12.3 µM
same,IC50,[1],11.8 µM
same,IC50,[2],20.4 µM
same,IC50,MCF7,13.7 µM
same,IC50,SMMC-7721 [3],10.6 µM
same,IC50,[5],12.8 µM
same,IC50,EJ,17.2 µM
CC(C)=CCC/C(C)=C/CC/C(C)=C/CSc1ccccc1C(=O)NCCCNC(=O)c1ccccc1SC/C=C(\C)CC/C=C(\C)CCC=C(C)C,IC50,SK-OV-3,> 50 µM
same,IC50,[1],> 50 µM
same,IC50,[2],> 50 µM
same,IC50,MCF7,> 50 µM
same,IC50,SMMC-7721 [3],> 50 µM
same,IC50,[5],> 50 µM
same,IC50,EJ,> 50 µM
CC(C)=CCC/C(C)=C/CC/C(C)=C/CSc1ccccc1C(=O)NCCCCCNC(=O)c1ccccc1SC/C=C(\C)CC/C=C(\C)CCC=C(C)C,IC50,SK-OV-3,41.9 µM
same,IC50,[1],> 50 µM
same,IC50,[2],47.1 µM
same,IC50,MCF7,> 50 µM
same,IC50,SMMC-7721 [3],36.2 µM
same,IC50,[5],> 50 µM
same,IC50,EJ,39.5 µM
same,solubility at 24 h,[6],< 0.01 mg/mL
CC(C)=CCC/C(C)=C/CC/C(C)=C/CSc1ccccc1C(=O)NCCNC(=O)c1ccccc1SC/C=C(\C)CC/C=C(\C)CCC=C(C)C,IC50,SK-OV-3,> 50 µM
same,IC50,[1],> 50 µM
same,IC50,[2],> 50 µM
same,IC50,MCF7,> 50 µM
same,IC50,SMMC-7721 [3],> 50 µM
same,IC50,[5],> 50 µM
same,IC50,EJ,> 50 µM
CC(C)=CCC/C(C)=C/CC/C(C)=C/CSc1ccccc1C(=O)N1CCN(C(=O)c2ccccc2SC/C=C(\C)CC/C=C(\C)CCC=C(C)C)CC1,IC50,SK-OV-3,> 50 µM
same,IC50,[1],> 50 µM
same,IC50,[2],> 50 µM
same,IC50,MCF7,> 50 µM
same,IC50,SMMC-7721 [3],> 50 µM
same,IC50,[5],> 50 µM
same,IC50,EJ,> 50 µM
CC(C)=CCC/C(C)=C/CC/C(C)=C/CSc1ccccc1C(=O)NCCCCNC(=O)c1ccccc1SC/C=C(\C)CC/C=C(\C)CCC=C(C)C,IC50,SK-OV-3,> 50 µM
same,IC50,[1],> 50 µM
same,IC50,[2],> 50 µM
same,IC50,MCF7,45.8 µM
same,IC50,SMMC-7721 [3],> 50 µM
same,IC50,[5],> 50 µM
same,IC50,EJ,> 50 µM
CC(C)=CCC/C(C)=C/CC/C(C)=C/CSc1ccccc1C(=O)NCCOCCN,IC50,SK-OV-3,6.83 µM
same,Activity,SMMC-7721 [7],Dose-dependent effect
same,Activity,SMMC-7721 [8],59.67%
same,IC50,[1],3.78 µM
same,Activity,SMMC-7721 [9],0.24%
same,IC50,[2],6.89 µM
same,IC50,MCF7,7.29 µM
same,Activity,SMMC-7721 [10],Active
same,IC50,SMMC-7721 [3],5.71 µM
same,viability at 12 µM,SMMC-7721 [11],15.3%
same,Activity,SMMC-7721 [12],Dose-dependent effect
same,Activity,SMMC-7721 [13],Dose-dependent effect
same,Activity,SMMC-7721 [14],29.84%
same,logP,[4],4.85
same,IC50,[5],7.63 µM
same,viability at 3 µM,SMMC-7721 [15],84%
same,Activity,SMMC-7721 [16],Dose-dependent effect
same,Activity,SMMC-7721 [17],Dose-dependent effect
same,Activity,SMMC-7721 [18],4.85%
same,Activity,SMMC-7721 [19],24.84%
same,viability at 6 µM,SMMC-7721 [20],49.4%
same,Activity,SMMC-7721 [21],2.07%
same,IC50,EJ,6.13 µM
same,Activity,SMMC-7721 [22],10.9%
same,Activity,SMMC-7721 [23],18.68%
same,Activity,SMMC-7721 [24],Active
same,Activity,SMMC-7721 [25],Active
same,solubility at 24 h,[6],23.8 mg/mL
same,Activity,SMMC-7721 [26],Dose-dependent effect
same,Activity,SMMC-7721 [27],0.21%
same,Activity,SMMC-7721 [28],Dose-dependent effect
